The source of these data is ChEMBL document CHEMBL3286109, “Structure-activity relationship studies of indole-based compounds as small molecule HIV-1 fusion inhibitors targeting glycoprotein 41” (J Med Chem, 2014).

The term EC50 denotes the concentration giving half of the maximal effect. As usually defined, the EC90 is the concentration needed for an effect of 90%. As usually defined, the Ki is the dissociation constant of the complex between target and ligand, obtained from inhibition or displacement. A high value points to a looser hold on the target.

A value given as a limit tells only on which side of the number the result lay.

Data set [1] has as its system Human immunodeficiency virus 1. The data set can be described thus: Antiviral activity against HIV-1 02CM0015BBY subtype CRF02_AG infected in human PBMC assessed as reverse transcriptase activity after 6 days by microtiter plate-based assay. It is filed as functional, organism-based. As to conditions: Human immunodeficiency virus 1, 02CM0015BBY subtype CRF02_AG, 144 h. An outline of the steps: (§1)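 PBMCs from screened donors, Ficoll-purified, stimulated with 4 μg/mL phytohemagglutinin, kept in 20 U/mL IL-2; cells from two donors pooled, 5 × 10^4 cells/well.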

A short description of data set [2]: Therapeutic index, ratio of TC50 for human PBMC to EC50 for HIV-1 00UG_D26830M4 subtype D infected in human PBMC. As to conditions: read-out: TI.
Data set [3] relates to Human immunodeficiency virus 1. The data set can be described thus: Antiviral activity against HIV-1 92BR014 subtype B infected in human PBMC assessed as reverse transcriptase activity after 6 days by microtiter plate-based assay. It is filed as functional, organism-based. The note with it: Human immunodeficiency virus 1, 92BR014 subtype B, 144 h. In outline: as §1
The nature of data set [4]: Therapeutic index, ratio of TC50 for human PBMC to EC50 for HIV-1 91DJ263 subtype CRF02_AG infected in human PBMC. The note with it: read-out: TI.
The subject of data set [5] is Human immunodeficiency virus 1. The data set can be described thus: Antiviral activity against HIV-1 Ba-L subtype B infected in human PBMC assessed as reverse transcriptase activity after 6 days by microtiter plate-based assay. It is filed as functional, organism-based. As to conditions: Human immunodeficiency virus 1, Ba-L subtype B, 144 h. In outline: as §1
A short description of data set [6]: Therapeutic index, ratio of TC50 for human PBMC to EC50 for HIV-1 02CM0015BBY subtype CRF02_AG infected in human PBMC. As to conditions: read-out: TI.
Data set [7] deals with Human immunodeficiency virus 1. The data set can be described thus: Antiviral activity against HIV-1 3B infected in human MAGI-CCR5 cells assessed as inhibition of viral replication after 48 hrs by chemiluminescence assay. It counts as functional, organism-based. The note with it: Human immunodeficiency virus 1, 3B, MAGI-CCR5, 48 h.
Data set [8] can be described thus: Therapeutic index, ratio of TC50 for human PBMC to EC50 for HIV-1 01CM0005BBY subtype CRF02_AG infected in human PBMC. As to conditions: read-out: TI.
Data set [9] deals with Human immunodeficiency virus 1. The data set can be described thus: Antiviral activity against HIV-1 91DJ263 subtype CRF02_AG infected in human PBMC assessed as reverse transcriptase activity after 6 days by microtiter plate-based assay. It counts as functional, organism-based. As to conditions: Human immunodeficiency virus 1, 91DJ263 subtype CRF02_AG, 144 h. In outline:
as §1

Data set [10] can be described thus: Therapeutic index, ratio of TC50 for human PBMC to EC50 for HIV-1 92BR014 subtype B infected in human PBMC. As to conditions: read-out: TI. An outline of the steps:
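Human PBMC from screened donors were Ficoll-purified, stimulated with 4 μg/mL phytohemagglutinin, and kept in 20 U/mL IL-2. Cells from two donors were pooled at 5 × 10^4 cells/well and given nine serial compound dilutions in triplicate, then HIV-1 at a final MOI of about 0.1. TC50 was measured in parallel cultures by MTS viability. TI = TC50/EC50.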

Data set [11] can be described thus: Inhibition of HIV1 HXB2 gp41-mediated cell-cell fusion between viral envelope-expressing human HL2/3 cells to human TZM-bl cells by luciferase reporter assay. It is filed as cell-based. As to conditions: Human immunodeficiency virus 1, HXB2, TZM-bl.
A short description of data set [12]: Therapeutic index, ratio of TC50 for human PBMC to EC50 for HIV-1 92UG001 subtype D infected in human PBMC. The note with it: read-out: TI.
Data set [13] is described as follows: Therapeutic index, ratio of TC50 for human PBMC to EC50 for HIV-1 Ba-L subtype B infected in human PBMC. As to conditions: read-out: TI.
Data set [14] can be described thus: Cytotoxicity against human TZM-bl cells assessed as inhibition of cell viability by resazurin assay. The note with it: read-out: TC50 (the source's name).
In data set [15] the test system is Human immunodeficiency virus 1. The data set can be described thus: Antiviral activity against HIV-1 92UG001 subtype D infected in human PBMC assessed as reverse transcriptase activity after 6 days by microtiter plate-based assay. It counts as functional, organism-based. The note with it: Human immunodeficiency virus 1, 92UG001 subtype D, 144 h. In outline:
as §1

The nature of data set [16]: Retardation factor of the compound using 50% EtOAc/hexanes as solvent system by silca gel chromatography. It is filed as physicochemical.
Data set [17] concerns Human immunodeficiency virus 1. The data set can be described thus: Antiviral activity against HIV-1 00UG_D26830M4 subtype D infected in human PBMC assessed as reverse transcriptase activity after 6 days by microtiter plate-based assay. It is filed as functional, organism-based. The note with it: Human immunodeficiency virus 1, 00UG_D26830M4 subtype D, 144 h. An outline of the steps: as §1

In data set [18] the test system is Human immunodeficiency virus 1. The data set can be described thus: Antiviral activity against HIV-1 Ba-L infected in human MAGI-CCR5 cells assessed as inhibition of viral replication after 48 hrs by chemiluminescence assay. It is filed as functional, organism-based. As to conditions: Human immunodeficiency virus 1, Ba-L, MAGI-CCR5, 48 h.
Data set [19] can be described thus: Cytotoxicity against human MAGI-CCR5 cells assessed as inhibition of cell viability by MTS assay. The note with it: read-out: TC50 (the source's name). It is filed as cell-based. In general terms: Formazan colour is commonly taken as a measure of viable cells.
Data set [20] has as its system Human immunodeficiency virus 1. The data set can be described thus: Antiviral activity against HIV-1 01CM0005BBY subtype CRF02_AG infected in human PBMC assessed as reverse transcriptase activity after 6 days by microtiter plate-based assay. It counts as functional, organism-based. As to conditions: Human immunodeficiency virus 1, 01CM0005BBY subtype CRF02_AG, 144 h. An outline of the steps: as §1

The nature of data set [21]: Cytotoxicity against human PBMC assessed as inhibition of cell viability by MTS assay. It is filed as cell-based. The note with it: read-out: TC50 (the source's name).
The nature of data set [22]: Binding affinity to HIV1 Envelope glycoprotein gp41 Fe(env2.0)3 using C18FL as probe by fluorescence assay. Further details: species or system Human immunodeficiency virus 1.
A short description of data set [23]: Retardation factor of the compound using 40% EtOAc/hexanes as solvent system by silca gel chromatography. It is filed as physicochemical.

Take `CCOC(=O)c1cccc(Cn2ccc3ccc(-c4ccc5ccn(Cc6cccc(C(=O)O)c6)c5c4)cc32)c1`: the EC50 in [1] turned out to be 370 nM; in data set [3] it was 430 nM; in [5], 410 nM; in data set [7], 500 nM; in [9] it was 350 nM; in [11] it was 700 nM. Further, the concentration giving a half-maximal response (EC50) was 350 nM in [15], 390 nM in data set [17], 300 nM in data set [18] and 340 nM in data set [20]. Moreover, the concentration for an effect of 90% (EC90) in data set [1] was found to be 560 nM; in [3], 1230 nM; in data set [5], 590 nM; in [9], 580 nM; in [15], 1000 nM; in data set [17] it was 570 nM. The EC90 in data set [20] stood at 550 nM. Moreover, the selectivity ratio in data set [2] is > 128; in data set [4], > 141; in data set [6] it was > 137; in data set [8], > 147; in [10], > 116; in [12] it was > 141. Besides, the selectivity ratio in data set [13] was > 121. The CC50 in data set [14] is > 50000 nM; in data set [19], 43000 nM; in [21], > 50000 nM. In addition, the Rf in data set [16] stood at 0.48. In [22], the Ki turned out to be 1000 nM.
In data set [23], `COC(=O)c1cccc(Cn2ccc3ccc(-c4ccc5ccn(Cc6cccc(C(=O)O)c6)c5c4)cc32)c1` had a Rf of 0.13. In addition, the EC50 in [1] was 240 nM; in data set [3], 460 nM; in data set [5], 360 nM; in data set [7] it was 200 nM; in data set [9], 390 nM; in data set [11] it was 200 nM. Moreover, the half-maximal effective concentration (EC50) worked out at 400 nM in data set [15], 350 nM in [17], 200 nM in data set [18] and 290 nM in [20]. Moreover, the EC90 in data set [1] turned out to be 520 nM; in data set [3], 1430 nM; in data set [5] it was 630 nM; in data set [9] it was 920 nM; in [15], 990 nM; in data set [17], 580 nM. In addition, the EC90 in [20] stood at 540 nM. The selectivity ratio in data set [2] was determined as 33.3; in [4] it was 29.7; in data set [6] it was 47.8; in data set [8] it was 39.3; in [10], 25.3; in data set [12] it was 29.1. The selectivity ratio in data set [13] is 32.2. The CC50 in data set [14] is 53000 nM; in [19], 15000 nM; in data set [21], 11600 nM. The molecule also displayed a Ki in data set [22] of 600 nM.
Molecule `O=C(O)c1cccc(Cn2ccc3ccc(-c4ccc5cc[nH]c5c4)cc32)c1` returned a Rf in [23] of 0.13. The concentration giving a half-maximal response (EC50) was 47000 nM in data set [7], 15000 nM in data set [11] and 60000 nM in data set [18]. The CC50 in [14] is > 100000 nM; in data set [19] it was > 50000 nM. The molecule also yielded an inhibitory constant (Ki) in [22] of 2700 nM.
As for `COc1cccc(Cc2c[nH]c3cc(-c4ccc5c(Cc6cccc(C(=O)O)c6)c[nH]c5c4)ccc23)c1`, the half-maximal effective concentration (EC50) in data set [7] came out at 6200 nM; in data set [11] it was 4000 nM; in data set [18] it was 5900 nM. Further, the CC50 in [14] stood at 500000 nM; in data set [19], 12000 nM. This molecule registered an inhibition constant (Ki) in data set [22] of 900 nM.
Consider enfuvirtide, for which the concentration giving a half-maximal response (EC50) was 16.9 nM in data set [1]; > 2000 nM in data set [3]; 7.55 nM in data set [5]; 120 nM in data set [9]; 108 nM in [17]. Moreover, the EC90 is 43.4 nM in data set [1]; > 2000 nM in data set [3]; 23.6 nM in data set [5]; 206 nM in data set [9]; 71.3 nM in data set [15]; 195 nM in [17]. Further, in data set [20], the concentration for an effect of 90% (EC90) worked out at 55.8 nM. Further, the selectivity ratio was > 18.6 in data set [2]; > 16.6 in data set [4]; > 118 in [6]; > 110 in data set [8]; > 36 in [12]; > 265 in data set [13]. Moreover, in data set [21], the CC50 is > 2000 nM.
